These results are taken from ChEMBL document CHEMBL4414601 (J Med Chem, 2019).

For data set [1], the target named is T1, Calcium-dependent protein kinase 1 (Plasmodium falciparum, UniProt P62344). The experiment in a line: Binding affinity to CDPK1 in Plasmodium falciparum 3D7 blood stage extract incubated for 1 hr in presence of ATP-competitive kinase inhibitor by kinobeads based pull down assay. The conditions noted are these: read-out: Kd(app). An outline of the steps:
(§1)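 Chemoproteomic competition used kinobeads or Sepharose beads derivatized with ligand at 1 mM. Free compound was tested at six concentrations between 0.08 and 20 μM, in two independent experiments. Proteins were SP3-digested, TMT 10-plex labelled and measured by LC-MS/MS. IC50s came from competition curves, and apparent Kd was corrected for protein depletion by the beads.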

In a further data set the test system is Plasmodium falciparum. In words: Antiplasmodial activity against Plasmodium falciparum 3D7A erythrocytic stage assessed as reduction in [3H]hypoxanthine incorporation preincubated for 24 hrs followed by [3H]hypoxanthine addition and measured after 24 hrs by microbeta scintillation counting method. It is filed as functional, organism-based. An outline of the steps: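 Nine threefold serial dilutions from 5 μM top concentration. Incubated 24 h at 37 °C under 5% CO2/5% O2/90% N2, then 0.2 μCi [3H]-hypoxanthine per well for another 24 h. Cells harvested on glass fibre filters and counted. Data normalized to compound-free parasitized RBCs; IC50 fitted.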

Data set [2] deals with Plasmodium falciparum 3D7.
The test system of the next data set is L929. The experiment in a line: Cytotoxicity against mouse L929 cells assessed as reduction in viability by dual luciferase reporter gene assay. The class given is ADME, cell-based.
Data set [3] in a line: Binding affinity to SRPK2 in Plasmodium falciparum 3D7 blood stage extract incubated for 1 hr in presence of ATP-competitive kinase inhibitor by kinobeads based pull down assay. The conditions noted are these: read-out: Kd(app). Summed up: (§2)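 The free compound competed over six concentrations from 0.08 to 20 μM. Proteins were digested by a modified SP3 protocol, labelled with TMT 10-plex and quantified by LC-MS/MS. Apparent Kd was derived from IC50 corrected for bead depletion. Two independent experiments were run.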

Data set [4] addresses T2, Calcium-dependent protein kinase 4 (Plasmodium falciparum (isolate 3D7), UniProt Q8IBS5).
T2 sequence (Q8IBS5 whole entry): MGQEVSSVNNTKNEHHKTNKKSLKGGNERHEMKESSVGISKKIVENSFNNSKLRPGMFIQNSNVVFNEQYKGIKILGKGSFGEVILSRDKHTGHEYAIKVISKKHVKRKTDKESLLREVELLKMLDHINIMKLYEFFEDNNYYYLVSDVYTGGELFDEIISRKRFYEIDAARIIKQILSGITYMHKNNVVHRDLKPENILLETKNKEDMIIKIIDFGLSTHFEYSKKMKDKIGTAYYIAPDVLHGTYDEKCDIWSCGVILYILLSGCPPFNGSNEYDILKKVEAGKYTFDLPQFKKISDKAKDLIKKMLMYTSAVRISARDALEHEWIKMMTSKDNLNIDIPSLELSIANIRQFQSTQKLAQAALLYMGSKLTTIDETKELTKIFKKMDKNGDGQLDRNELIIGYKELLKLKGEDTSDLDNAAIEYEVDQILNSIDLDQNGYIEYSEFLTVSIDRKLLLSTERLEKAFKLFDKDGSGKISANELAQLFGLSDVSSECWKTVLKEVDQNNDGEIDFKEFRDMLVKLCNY
The experiment in a line: Binding affinity to CDPK4 in Plasmodium falciparum 3D7 blood stage extract incubated for 1 hr by kinobeads based pull down assay. The conditions noted are these: read-out: Kd(app). An outline of the steps:
as §1

The nature of data set [5]: Binding affinity to GSK3 in Plasmodium falciparum 3D7 blood stage extract incubated for 1 hr in presence of ATP-competitive kinase inhibitor by kinobeads based pull down assay. The following applies: read-out: Kd(app). Summed up: as §2
In another data set the target is T3, Casein kinase I (Plasmodium falciparum (isolate 3D7), UniProt Q8IHZ9).
T3 sequence (Q8IHZ9 whole entry): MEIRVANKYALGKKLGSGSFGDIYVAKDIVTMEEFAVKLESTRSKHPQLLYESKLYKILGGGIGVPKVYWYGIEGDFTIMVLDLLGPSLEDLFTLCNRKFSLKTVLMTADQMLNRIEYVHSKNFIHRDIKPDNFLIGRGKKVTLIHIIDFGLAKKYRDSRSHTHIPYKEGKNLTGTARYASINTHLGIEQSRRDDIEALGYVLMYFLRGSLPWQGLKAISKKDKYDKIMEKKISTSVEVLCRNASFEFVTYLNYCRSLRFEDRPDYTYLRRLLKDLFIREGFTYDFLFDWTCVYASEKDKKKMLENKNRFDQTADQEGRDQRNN
The experiment in a line: Binding affinity to CK1 in Plasmodium falciparum 3D7 blood stage extract incubated for 1 hr by kinobeads based pull down assay. The conditions noted are these: read-out: Kd(app). An outline of the steps: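 Chemoproteomic competition binding: Sepharose beads derivatized at 1 mM with the immobilized ligand (kinobeads prepared likewise). Free compound competed at six concentrations, 0.08–20 μM. Proteins were SP3-digested, TMT 10-plex labelled and quantified by LC-MS/MS on an Orbitrap. IC50 from the competition curve; apparent Kd corrected for protein depletion by the beads. Two independent experiments.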

Data set [6] addresses T1, Calcium-dependent protein kinase 1. The experiment in a line: Binding affinity to CDPK1 in Plasmodium falciparum 3D7 blood stage extract incubated for 1 hr by kinobeads based pull down assay. The conditions noted are these: read-out: Kd(app). An outline of the steps:
as §1

The nature of data set [7]: Binding affinity to GSK3 in Plasmodium falciparum 3D7 blood stage extract incubated for 1 hr by kinobeads based pull down assay. The following applies: read-out: Kd(app). Summed up: as §2
A short description of data set [8]: Lipophilicity, LogD of compound by reverse phase HPLC analysis.
Data set [9] can be described thus: Permeability of compound by PAMPA.
For data set [10], the target named is T2, Calcium-dependent protein kinase 4. In words: Binding affinity to CDPK4 in Plasmodium falciparum 3D7 blood stage extract incubated for 1 hr in presence of ATP-competitive kinase inhibitor by kinobeads based pull down assay. The conditions noted are these: read-out: Kd(app). An outline of the steps: as §1
The nature of data set [11]: Aqueous solubility of compound. The following applies: buffer.

pEC50, pKd: −log10 of the molar value. Converted amounts (≈) assume the structure as drawn. The source made the active and inactive calls. The rule behind the calls is not given here. Where only a bound is given, the exact number is not on record here.

T1 sequence (P62344 whole entry): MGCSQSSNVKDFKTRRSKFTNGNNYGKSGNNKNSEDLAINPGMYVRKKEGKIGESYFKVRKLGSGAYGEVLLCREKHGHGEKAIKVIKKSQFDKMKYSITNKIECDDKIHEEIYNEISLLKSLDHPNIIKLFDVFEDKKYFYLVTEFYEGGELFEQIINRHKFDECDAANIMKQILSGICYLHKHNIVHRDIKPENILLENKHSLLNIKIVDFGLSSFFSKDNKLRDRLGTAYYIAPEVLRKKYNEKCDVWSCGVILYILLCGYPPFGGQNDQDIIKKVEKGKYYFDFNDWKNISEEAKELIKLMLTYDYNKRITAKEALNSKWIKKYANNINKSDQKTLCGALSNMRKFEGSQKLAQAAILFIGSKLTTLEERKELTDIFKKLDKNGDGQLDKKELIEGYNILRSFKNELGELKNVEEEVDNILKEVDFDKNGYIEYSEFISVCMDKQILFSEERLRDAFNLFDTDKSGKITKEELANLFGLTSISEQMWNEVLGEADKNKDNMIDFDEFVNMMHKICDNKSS

For the compound `Fc1ccc(-c2nc(C3CCNCC3)sc2-c2ccnc(NCCN3CCSCC3)n2)cc1`, the pKd in [1] is 5.68; in data set [3] it was less than 4.70; in data set [4], 7.22; in [5] it was 5.28; on Casein kinase I, 5.82; in data set [6] it was 5.68. Also, the pKd is 5.28 in data set [7] and 7.22 in data set [10]. The values for the pEC50 with Plasmodium falciparum and in the data set on L929 were 5.39 and 4.82, respectively. Also, the “Kd(app)” value in [2] is “inactive”. Also, the chromatographic logD in data set [8] turned out to be 2.84. Besides, the Papp in data set [9] is 31 ×10⁻⁶ cm/s. The compound also registered a solubility in data set [11] of 491 µM (≈ 238 µg/mL).
